Reference: ChEMBL document CHEMBL4689842, “EUbOPEN Chemogenomics Library wave 1” (2021)

System: U2OS
Experiment: Multiplex assay against U2OS
Assay type: toxicity, cell-based
Conditions: human
Summary of the method: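 Imaging took place on a CQ1 microscope at 37°C and 5% CO2 once compound had been added to live cells stained at seeding with Hoechst33342, BioTracker Green Microtubule Cytoskeleton Dye, MitoTracker Red and Annexin V Alexa Fluor 680. CellPathfinder machine-learning gating classed cells as Hoechst high-intensity objects or normal cells, classed normal cells as having healthy, pyknosed or fragmented nuclei, and classed pyknosed cells as mitotic or apoptotic. Tubulin, mitochondrial-mass and membrane-permeability phenotypes are per cents of the healthy-nucleus cells.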

[1] = 12 h, 1 µM, compound concentration 1 uM, replicate 1
[2] = 12 h, 1 µM, compound concentration 1 uM, replicate 2
[3] = 12 h, 10 µM, compound concentration 10 uM, replicate 1
[4] = 12 h, 10 µM, compound concentration 10 uM, replicate 2
[5] = 24 h, 1 µM, compound concentration 1 uM, replicate 1
[6] = 24 h, 1 µM, compound concentration 1 uM, replicate 2
[7] = 24 h, 10 µM, compound concentration 10 uM, replicate 1
[8] = 24 h, 10 µM, compound concentration 10 uM, replicate 2

Structure (SMILES): C=CC(=O)Nc1cccc(Oc2nc(Nc3ccc(N4CCN(C)CC4)cc3OC)ncc2Cl)c1
- Population Apoptotic (%) [1]: 67%
- Population Fragmented Nuclei (%) [1]: 27%
- Population Healthy Nuclei (%) [1]: 36%
- Population Hoechst High Intensity Objects (%) [1]: 8%
- Population Membrane Permeable-Phenotype (%) [1]: 17%
- Population Mitochondria Different-Phenotype (%) [1]: 74%
- Population Mitotic Cells (%) [1]: 32%
- Population Normal (%) [1]: 92%
- Population Pyknosed Nuclei (%) [1]: 36%
- Population Tubulin-Different-Phenotype (%) [1]: 96%
- Total Cell Count [1]: 140
- Population Apoptotic (%) [2]: 73%
- Population Fragmented Nuclei (%) [2]: 32%
- Population Healthy Nuclei (%) [2]: 26%
- Population Hoechst High Intensity Objects (%) [2]: 13%
- Population Membrane Permeable-Phenotype (%) [2]: 19%
- Population Mitochondria Different-Phenotype (%) [2]: 80%
- Population Mitotic Cells (%) [2]: 26%
- Population Normal (%) [2]: 86%
- Population Pyknosed Nuclei (%) [2]: 41%
- Population Tubulin-Different-Phenotype (%) [2]: 100%
- Total Cell Count [2]: 107
- Population Apoptotic (%) [3]: 58%
- Population Fragmented Nuclei (%) [3]: 5%
- Population Healthy Nuclei (%) [3]: 82%
- Population Hoechst High Intensity Objects (%) [3]: 1%
- Population Membrane Permeable-Phenotype (%) [3]: 35%
- Population Mitochondria Different-Phenotype (%) [3]: 7%
- Population Mitotic Cells (%) [3]: 41%
- Population Normal (%) [3]: 98%
- Population Pyknosed Nuclei (%) [3]: 12%
- Population Tubulin-Different-Phenotype (%) [3]: 21%
- Total Cell Count [3]: 152
- Population Apoptotic (%) [4]: 25%
- Population Fragmented Nuclei (%) [4]: 16%
- Population Healthy Nuclei (%) [4]: 79%
- Population Hoechst High Intensity Objects (%) [4]: 13%
- Population Membrane Permeable-Phenotype (%) [4]: 43%
- Population Mitochondria Different-Phenotype (%) [4]: 16%
- Population Mitotic Cells (%) [4]: 75%
- Population Normal (%) [4]: 86%
- Population Pyknosed Nuclei (%) [4]: 4%
- Population Tubulin-Different-Phenotype (%) [4]: 22%
- Total Cell Count [4]: 113
- Population Apoptotic (%) [5]: 91%
- Population Fragmented Nuclei (%) [5]: 21%
- Population Hoechst High Intensity Objects (%) [5]: 12%
- Population Membrane Permeable-Phenotype (%) [5]: 70%
- Population Mitochondria Different-Phenotype (%) [5]: 100%
- Population Mitotic Cells (%) [5]: 8%
- Population Normal (%) [5]: 87%
- Population Pyknosed Nuclei (%) [5]: 61%
- Total Cell Count [5]: 160
- Population Apoptotic (%) [6]: 92%
- Population Fragmented Nuclei (%) [6]: 35%
- Population Healthy Nuclei (%) [6]: 17%
- Population Hoechst High Intensity Objects (%) [6]: 14%
- Population Membrane Permeable-Phenotype (%) [6]: 93%
- Population Mitochondria Different-Phenotype (%) [6]: 93%
- Population Mitotic Cells (%) [6]: 7%
- Population Normal (%) [6]: 85%
- Population Pyknosed Nuclei (%) [6]: 47%
- Population Tubulin-Different-Phenotype (%) [6]: 100%
- Total Cell Count [6]: 131
- Population Apoptotic (%) [7]: 62%
- Population Fragmented Nuclei (%) [7]: 5%
- Population Healthy Nuclei (%) [7]: 89%
- Population Hoechst High Intensity Objects (%) [7]: 3%
- Population Membrane Permeable-Phenotype (%) [7]: 29%
- Population Mitochondria Different-Phenotype (%) [7]: 9%
- Population Mitotic Cells (%) [7]: 37%
- Population Normal (%) [7]: 96%
- Population Pyknosed Nuclei (%) [7]: 5%
- Population Tubulin-Different-Phenotype (%) [7]: 18%
- Total Cell Count [7]: 182
- Population Apoptotic (%) [8]: 66%
- Population Fragmented Nuclei (%) [8]: 10%
- Population Healthy Nuclei (%) [8]: 84%
- Population Hoechst High Intensity Objects (%) [8]: 16%
- Population Membrane Permeable-Phenotype (%) [8]: 27%
- Population Mitochondria Different-Phenotype (%) [8]: 17%
- Population Mitotic Cells (%) [8]: 33%
- Population Normal (%) [8]: 83%
- Population Tubulin-Different-Phenotype (%) [8]: 17%
- Total Cell Count [8]: 120
